Where a SMILES comes first, the peptide text is derived from it. [ ]: non-standard residue; d: D form. NMeF = CN[C@@H](Cc1ccccc1)C(=O)O
Tests used:
[1] = molecular target: Neuropeptide FF receptor 2 (Rattus norvegicus, UniProt Q9EQD2); experiment: Binding affinity for NPPF receptor in rat spinal cord membranes using the radioligand [125I]-[Tyr1]NPFF; type: cell membranes, Membrane
In short: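 Displacement of [125I][Tyr1]NPFF (0.1 nM final) from rat spinal cord membranes, 30 min at 25 °C, in 50 mM Tris-HCl pH 7.4 with 120 mM NaCl, 0.5% BSA, 0.1 mM bestatin, 1 mM EDTA, 0.5 mM diisopropylfluorophosphate. Unlabeled peptides 5×10^-11–10^-6 M; nonspecific binding with 10^-6 M [Tyr1]NPFF. Stopped by ice-cold buffer and centrifugation; pellet gamma-counted. Ki via Cheng-Prusoff from IC50; three determinations.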

Mus musculus = organism: Mus musculus; experiment: Minimum effective dose able to significantly reverse morphine analgesia in male CDF1 mice by tail-flick test; type: functional
In short: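 Analog (0, 1, 2.2, 8.8 or 22 nmol) coinjected icv with 5.5 nmol morphine in 150 mM NaCl, 10 mice per group. Radiant-heat tail-flick read 15 min later, baseline 2-3 s, 6 s cutoff defined as 100% analgesia. Percent antinociception = (Tt−Tc)/(6−Tc)×100.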

Sequence of Neuropeptide FF receptor 2 (Q9EQD2 whole entry): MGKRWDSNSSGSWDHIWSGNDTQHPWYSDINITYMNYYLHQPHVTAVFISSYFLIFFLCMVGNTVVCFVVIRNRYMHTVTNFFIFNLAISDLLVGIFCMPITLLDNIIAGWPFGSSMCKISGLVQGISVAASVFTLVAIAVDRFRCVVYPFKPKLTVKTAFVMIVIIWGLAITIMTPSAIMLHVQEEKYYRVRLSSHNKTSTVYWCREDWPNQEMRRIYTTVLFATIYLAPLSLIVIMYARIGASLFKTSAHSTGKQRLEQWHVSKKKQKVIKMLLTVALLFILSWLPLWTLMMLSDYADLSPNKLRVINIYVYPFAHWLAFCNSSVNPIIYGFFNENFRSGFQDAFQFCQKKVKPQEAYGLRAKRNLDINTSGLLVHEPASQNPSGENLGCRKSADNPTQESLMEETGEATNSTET

Compound	Ki [1]	MED (Mus musculus)
N=C(N)NCCC[C@H](NC(=O)[C@@H](N)CCC(N)=O)C(=O)N[C@@H](Cc1ccccc1)C(N)=O (H-Gln-Arg-Phe-NH2)	300 nM	
CC(C)C[C@@H](NC(=O)[C@H](N)Cc1ccc(O)cc1)C(=O)N[C@H](Cc1ccccc1)C(=O)N[C@@H](CCC(N)=O)C(=O)N1CCC[C@H]1C(=O)N[C@@H](CCC(N)=O)C(=O)N[C@@H](CCCNC(=N)N)C(=O)N[C@@H](Cc1ccccc1)C(N)=O	1 nM	
CC(C)C[C@@H](NC(=O)[C@H](N)Cc1ccc(O)cc1)C(=O)N[C@@H](Cc1ccccc1)C(=O)N[C@@H](CCC(N)=O)C(=O)N1CCC[C@H]1C(=O)N[C@@H](CCC(N)=O)C(=O)N[C@@H](CCCN=C(N)N)C(=O)N[C@@H](Cc1ccccc1)C(N)=O	0.5 nM	
NC(=O)CC[C@H](NC(=O)[C@@H]1CCCN1C(=O)[C@@H](N)CCC(N)=O)C(=O)N[C@@H](CCCN=C(N)N)C(=O)N[C@@H](Cc1ccccc1)C(N)=O	20.9 nM	> 22 nmol
H-FLFGPQRF-NH2	10 nM	
CC(C)C[C@H](NC(=O)[C@@H](N)Cc1ccc(O)cc1)C(=O)N[C@@H](Cc1ccccc1)C(=O)N[C@@H](CCC(N)=O)C(=O)N1CCC[C@@H]1C(=O)N[C@@H](CCC(N)=O)C(=O)N[C@@H](CCCN=C(N)N)C(=O)N[C@@H](Cc1ccccc1)C(N)=O	30 nM	
CC(C)C[C@H](N)C(=O)N[C@@H](Cc1ccccc1)C(=O)N[C@@H](CCC(N)=O)C(=O)N1CCC[C@H]1C(=O)N[C@@H](CCC(N)=O)C(=O)N[C@@H](CCCN=C(N)N)C(=O)N[C@@H](Cc1ccccc1)C(N)=O	0.2 nM	
CC(C)C[C@H](NC(=O)[C@@H](N)Cc1ccc(O)cc1)C(=O)N[C@@H](Cc1ccccc1)C(=O)N[C@@H](CCC(N)=O)C(=O)N1CCC[C@H]1C(=O)N[C@@H](CCC(N)=O)C(=O)N[C@@H](CCCN=C(N)N)C(=O)N[C@@H](Cc1ccccc1)C(N)=O	0.2 nM	8.8 nmol
NC(=O)CC[C@H](NC(=O)[C@@H]1CCCN1C(=O)[C@H](CCC(N)=O)NC(=O)[C@@H](N)Cc1ccccc1)C(=O)N[C@@H](CCCN=C(N)N)C(=O)N[C@@H](Cc1ccccc1)C(N)=O	0.43 nM	22 nmol
CC(C)C[C@H](NC(=O)[C@@H](N)Cc1ccccc1)C(=O)N[C@@H](Cc1ccccc1)C(=O)N[C@@H](CCC(N)=O)C(=O)N1CCC[C@H]1C(=O)N[C@@H](CCC(N)=O)C(=O)N[C@@H](CCCN=C(N)N)C(=O)N[C@@H](Cc1ccccc1)C(N)=O		22 nmol
CC(C)C[C@H](N)C(=O)N[C@@H](Cc1ccccc1)C(=O)N[C@@H](CCC(N)=O)C(=O)N1CCC[C@@H]1C(=O)N[C@@H](CCC(N)=O)C(=O)N[C@@H](CCCNC(=N)N)C(=O)N[C@@H](Cc1ccccc1)C(N)=O	33 nM	
H-FLYQPQRF-NH2	0.22 nM	
CC(C)C[C@H](NC(=O)[C@H](N)Cc1ccc(O)cc1)C(=O)N(C)[C@@H](Cc1ccccc1)C(=O)N[C@@H](CCC(N)=O)C(=O)N1CCC[C@H]1C(=O)N[C@@H](CCC(N)=O)C(=O)N[C@@H](CCCN=C(N)N)C(=O)N[C@@H](Cc1ccccc1)C(N)=O (H-[dY]L[NMeF]QPQRF-NH2)	0.16 nM	8.8 nmol
CC(C)C[C@@H](NC(=O)[C@H](N)Cc1ccc(O)cc1)C(=O)N(C)[C@@H](Cc1ccccc1)C(=O)N[C@@H](CCC(N)=O)C(=O)N1CCC[C@H]1C(=O)N[C@@H](CCC(N)=O)C(=O)N[C@@H](CCCNC(=N)N)C(=O)N[C@@H](Cc1ccccc1)C(N)=O (H-[dY][dL][NMeF]QPQRF-NH2)	0.19 nM	
H-FLFQGQRF-NH2	1.2 nM	8.8 nmol
H-FLFQPGRF-NH2	0.6 nM	
NC(=O)CC[C@H](NC(=O)[C@H]1CCCN1C(=O)[C@H](CCC(N)=O)NC(=O)[C@@H](N)Cc1ccccc1)C(=O)N[C@@H](CCCN=C(N)N)C(=O)N[C@@H](Cc1ccccc1)C(N)=O	45 nM	
NC(=O)CC[C@H](NC(=O)[C@H]1CCCN1)C(=O)N[C@@H](CCCN=C(N)N)C(=O)N[C@@H](Cc1ccccc1)C(N)=O	94 nM	
NC(=O)CC[C@H](NC(=O)[C@H]1CCCN1C(=O)[C@@H](N)CCC(N)=O)C(=O)N[C@@H](CCCN=C(N)N)C(=O)N[C@@H](Cc1ccccc1)C(N)=O	64 nM	

— ChEMBL document CHEMBL1127731, “Structure-activity study of neuropeptide FF: contribution of N-terminal regions to affinity and activity” (J Med Chem, 1994)
